ChEMBL document CHEMBL1158468, “Synthesis, structure-activity relationships, and in vivo evaluation of N3-phenylpyrazinones as novel corticotropin-releasing factor-1 (CRF1) receptor antagonists” (J Med Chem, 2009)
One block for each molecule: values may come before it. Activity calls are given as the source filed them. No cut-off for these calls is given here.

What was measured:
[1] = biological target: T1, Corticotropin-releasing factor receptor 1 (Rattus norvegicus, UniProt P35353); test: Displacement of [125I]Tyr-ovine-CRF from CRF1 receptor in rat frontal cortex homogenate by gamma counting; assay type: tissue-based
T1 sequence (P35353 whole entry): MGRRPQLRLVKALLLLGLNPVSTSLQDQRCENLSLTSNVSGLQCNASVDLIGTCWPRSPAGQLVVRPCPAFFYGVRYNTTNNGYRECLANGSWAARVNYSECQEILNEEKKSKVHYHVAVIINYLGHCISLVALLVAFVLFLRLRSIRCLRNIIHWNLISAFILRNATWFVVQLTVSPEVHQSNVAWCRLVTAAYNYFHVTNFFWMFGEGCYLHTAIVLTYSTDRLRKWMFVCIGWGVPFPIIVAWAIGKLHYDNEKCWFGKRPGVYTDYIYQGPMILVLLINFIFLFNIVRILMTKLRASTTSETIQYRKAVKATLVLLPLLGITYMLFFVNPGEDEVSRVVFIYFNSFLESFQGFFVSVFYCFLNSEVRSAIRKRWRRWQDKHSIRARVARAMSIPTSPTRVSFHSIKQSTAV
In short: (§1)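 Washed homogenates of frozen rat frontal cortex (CRF1, 25 μg/well) or porcine choroid plexus (CRF2, 10 μg/well) in 50 mM Hepes pH 7.0, 10 mM MgCl2, 2 mM EGTA, protease inhibitors, 0.005% Triton X-100. Ligand 150 pM 125I-ovine-CRF (CRF1) or 100 pM 125I-sauvagine (CRF2). Incubation 2 h at 21 °C, then filtration and gamma counting. Nonspecific binding: 1 μM CRF1 reference antagonist or 1 μM α-helical CRF(9-41). IC50 from 5- or 10-point curves by nonlinear regression.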

Rattus norvegicus [2] = test: Plasma concentration in Sprague-Dawley rat at 1 mg/kg, po; assay type: ADME, organism-based; design: dose 1 mg/kg, route oral; conditions: in vivo
[3] = Half life in Sprague-Dawley rat at 2 mg/kg, iv; assay type: ADME, organism-based; design: dose 2 mg/kg, route intravenous; conditions: in vivo
In short: (§2)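 Male Sprague-Dawley rats; iv 2 mg/kg in PEG:ethanol 90:10 (v/v) at 1 mL/kg, or oral 10 mg/kg as 1% Tween 80 in 0.5% methylcellulose suspension at 3 mL/kg; n = 3 per route. Jugular catheter blood taken to 24 h postdose. Plasma was protein-precipitated with acetonitrile and assayed by LC/MS/MS.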

[4] = Volume of distribution at steady state in cynomolgus monkey at 2 mg/kg, iv; assay type: ADME, organism-based, Macaca fascicularis; design: dose 2 mg/kg, route intravenous; conditions: in vivo, read-out: Vdss
In short: (§3)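 Cynomolgus monkeys, n = 3 per route. Iv dose 2 mg/kg in PEG:ethanol 90:10 (v/v), 1 mL/kg, sampled from jugular vein. Oral dose 10 mg/kg as suspension in 1% Tween in 0.5% methylcellulose, 3 mL/kg, sampled from femoral vein. Sampling to 24 h; plasma measured by LC/MS/MS.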

[5] = biological target: T2, Corticotropin-releasing factor receptor 1 (Homo sapiens, UniProt P34998); test: Antagonist activity at CRF1 receptor in human Y79 cells assessed as inhibition of CRF-stimulated cAMP production by HTRF method
T2 sequence (P34998 whole entry): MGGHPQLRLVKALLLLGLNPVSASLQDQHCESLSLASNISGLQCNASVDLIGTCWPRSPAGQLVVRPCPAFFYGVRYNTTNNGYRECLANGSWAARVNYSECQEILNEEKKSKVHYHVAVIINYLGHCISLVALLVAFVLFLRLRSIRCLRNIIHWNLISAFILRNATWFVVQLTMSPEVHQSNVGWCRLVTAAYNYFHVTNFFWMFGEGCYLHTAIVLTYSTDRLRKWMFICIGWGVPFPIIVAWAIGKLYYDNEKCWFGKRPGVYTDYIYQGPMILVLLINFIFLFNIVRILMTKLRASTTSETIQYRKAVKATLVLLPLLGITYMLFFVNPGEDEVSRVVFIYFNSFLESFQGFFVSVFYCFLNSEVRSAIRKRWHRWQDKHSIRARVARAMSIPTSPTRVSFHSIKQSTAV

[6] = AUC in Sprague-Dawley rat at 10 mg/kg, po; assay type: ADME, organism-based; design: dose 10 mg/kg, route oral; conditions: plasma; in short: as §2
Rattus norvegicus [7] = test: Plasma concentration in Sprague-Dawley rat at 3 mg/kg, po; assay type: ADME, organism-based; design: dose 3 mg/kg, route oral; conditions: in vivo
[8] = Clearance in cynomolgus monkey at 2 mg/kg, iv; assay type: ADME, organism-based, Macaca fascicularis; design: dose 2 mg/kg, route intravenous; conditions: in vivo; in short: as §3
[9] = Cmax in Sprague-Dawley rat at 10 mg/kg, po; assay type: ADME, organism-based; design: dose 10 mg/kg, route oral; conditions: in vivo; in short: as §2
Rattus norvegicus [10] = test: Anxiolytic activity in po dosed Sprague-Dawley rat assessed as minimal effective dose by defensive withdrawal test; assay type: functional; conditions: read-out: MED
In short: (§4)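 Male Sprague-Dawley rats (180–300 g), dosed po 1 h before testing in 0.25% methylcellulose suspension (bead-milled), 2 mL/kg. Blind observer recorded the latency to leave a dark chamber placed in an illuminated open field (all four paws out) over 15 min. ANOVA with Fisher's LSD, p < 0.05.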

[11] = Volume of distribution at steady state in Sprague-Dawley rat at 2 mg/kg, iv; assay type: ADME, organism-based; design: dose 2 mg/kg, route intravenous; conditions: in vivo, read-out: Vdss; in short: as §2
[12] = Oral bioavailability in Sprague-Dawley rat at 10 mg/kg; assay type: ADME, organism-based; conditions: in vivo; in short: as §2
Rattus norvegicus [13] = test: Anxiolytic activity in Sprague-Dawley rat assessed as decrease in latency to exit dark chamber at 3 mg/kg, po after 1 hr by defensive withdrawal test; assay type: functional; design: scale not given: the % may be the effect or the level left; in short: as §4
[14] = Half life in cynomolgus monkey at 2 mg/kg, iv; assay type: ADME, organism-based, Macaca fascicularis; design: dose 2 mg/kg, route intravenous; conditions: in vivo; in short: as §3
Rattus norvegicus [15] = test: Ex vivo displacement of [125I-Tyro]-sauvagine from CRF1 receptor in Sprague-Dawley rat parietal cortex at 3 mg/kg, po by autoradiography; assay type: functional
In short: (§5)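 Brains from orally dosed rats taken after the defensive withdrawal test. 20 μm cryostat sections preincubated 1 min, then incubated 20 min at 22–24 °C with 0.15–0.20 nM [125I-Tyro]sauvagine in 50 mM HEPES pH 7.2 buffer. Nonspecific binding from vehicle sections with 1 μM reference CRF1 antagonist. Parietal cortex occupancy read by autoradiography and computed relative to vehicle specific binding.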

Rattus norvegicus [16] = test: Free plasma concentration in Sprague-Dawley rat at 1 mg/kg, po; assay type: ADME, organism-based; design: dose 1 mg/kg, route oral; conditions: in vivo
Rattus norvegicus [17] = test: Free plasma concentration in Sprague-Dawley rat at 3 mg/kg, po; assay type: ADME, organism-based; design: dose 3 mg/kg, route oral; conditions: in vivo
[18] = Cmax in cynomolgus monkey at 10 mg/kg, po; assay type: ADME, organism-based, Macaca fascicularis; design: dose 10 mg/kg, route oral; conditions: in vivo; in short: as §3
Rattus norvegicus [19] = test: Free plasma concentration in Sprague-Dawley rat at 10 mg/kg, po; assay type: ADME, organism-based; design: dose 10 mg/kg, route oral; conditions: in vivo
Rattus norvegicus [20] = test: Anxiolytic activity in Sprague-Dawley rat assessed as decrease in latency to exit dark chamber at 10 mg/kg, po after 1 hr by defensive withdrawal test; assay type: functional; design: scale not given: the % may be the effect or the level left; in short: as §4
Rattus norvegicus [21] = test: Ex vivo displacement of [125I-Tyro]-sauvagine from CRF1 receptor in Sprague-Dawley rat parietal cortex at 1 mg/kg, po by autoradiography; assay type: functional; in short: as §5
[22] = Clearance in Sprague-Dawley rat at 2 mg/kg, iv; assay type: ADME, organism-based; design: dose 2 mg/kg, route intravenous; conditions: in vivo; in short: as §2
Rattus norvegicus [23] = test: Ex vivo displacement of [125I-Tyro]-sauvagine from CRF1 receptor in Sprague-Dawley rat parietal cortex at 10 mg/kg, po by autoradiography; assay type: functional; in short: as §5
[24] = (§6) Displacement of [125I]sauvagine from CRF2 receptor in pig choroid plexus homogenate by gamma counting; assay type: tissue-based, Sus scrofa; in short: as §1
Sus scrofa = species: Sus scrofa; test: as §6; assay type: tissue-based; in short: as §1
Rattus norvegicus [25] = test: Anxiolytic activity in Sprague-Dawley rat assessed as decrease in latency to exit dark chamber at 1 mg/kg, po after 1 hr by defensive withdrawal test; assay type: functional; design: scale not given: the % may be the effect or the level left; in short: as §4
[26] = Octanol-water partition coefficient, log D at pH 7.4; assay type: physicochemical
[27] = AUC in cynomolgus monkey at 10 mg/kg, po; assay type: ADME, organism-based, Macaca fascicularis; design: dose 10 mg/kg, route oral; conditions: plasma; in short: as §3
[28] = Oral bioavailability in cynomolgus monkey at 10 mg/kg; assay type: ADME, organism-based, Macaca fascicularis; conditions: in vivo; in short: as §3
Rattus norvegicus [29] = test: Plasma concentration in Sprague-Dawley rat at 10 mg/kg, po; assay type: ADME, organism-based; design: dose 10 mg/kg, route oral; conditions: in vivo
Rattus norvegicus [30] = test: Hepatic blood flow in Sprague-Dawley rat at 2 mg/kg, iv; assay type: ADME, organism-based, Liver; design: dose 2 mg/kg, route intravenous; conditions: in vivo
[31] = Unbound fraction in rat plasma after 3 hrs by equilibrium dialysis method; assay type: ADME, cell-free
In short: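 Rat plasma spiked with compound, then equilibrium-dialysed against isotonic phosphate buffer for 3 h at 37 °C. Compound in the plasma and buffer samples was quantified by LC/MS/MS after acetonitrile protein precipitation with internal standard. Unbound fraction was taken as the buffer-to-plasma concentration ratio.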

SMILES: CCC(C1CC1)n1cc(Cl)nc(Nc2c(Cl)cc(C#N)cc2Cl)c1=O (single isomer, unassigned)
IC50 [1]: 2.8 nM

SMILES: CC[C@H](C1CC1)n1cc(Cl)nc(Nc2c(C)cc(C)cc2C)c1=O
IC50 [1]: 0.63 nM

SMILES: CCC(CC)Cn1cc(Cl)nc(Nc2cc(C)c(OC)cc2C)c1=O
IC50 [1]: 76 nM

SMILES: COc1ccc(Nc2nc(Br)cn([C@H](C)C3CC3)c2=O)c(C(F)(F)F)n1
IC50 [1]: 1.2 nM

SMILES: COC[C@@H](C1CC1)n1cc(Cl)nc(Nc2cc(C)c(OC)cc2C)c1=O
concentration (Rattus norvegicus [2]): 4.9 nM | half-life [3]: 18 h | Vd [4]: 7.7 L/kg | IC50 [5]: 1.9 nM | AUC [6]: 0.36 µM·h | concentration (Rattus norvegicus [7]): 14 nM | clearance [8]: 21 mL/min/kg | Cmax [9]: 52 nM | minimal effective dose (Rattus norvegicus [10]): 3 mg/kg | Vd [11]: 97 L/kg | bioavailability [12]: 14% | Activity (Rattus norvegicus [13]): 60% | half-life [14]: 9.3 h | Activity (Rattus norvegicus [15]): 72% | Cp(f) (Rattus norvegicus [16]): 0.1 nM | Cp(f) (Rattus norvegicus [17]): 0.29 nM | Cmax [18]: 32 nM | Cp(f) (Rattus norvegicus [19]): 1.6 nM | Activity (Rattus norvegicus [20]): 65% | Activity (Rattus norvegicus [21]): 37% | clearance [22]: 170 mL/min/kg | Activity (Rattus norvegicus [23]): 94% | IC50 [24]: > 10000 nM | Activity (Sus scrofa): inactive | Activity (Rattus norvegicus [25]): <5% | logD [26]: 4.35 | AUC [27]: 0.41 µM·h | bioavailability [28]: 2% | concentration (Rattus norvegicus [29]): 76 nM | IC50 [1]: 0.26 nM | QH (Rattus norvegicus [30]): 55 mL/min/kg | fraction unbound at 3 h [31]: 0.021

SMILES: CC[C@H](C1CC1)n1cc(Cl)nc(N(CC)c2c(C)cc(C)cc2C)c1=O
IC50 [1]: 4.6 nM

SMILES: C[C@@H](C1CC1)n1cc(Cl)nc(Nc2c(Cl)cc(C#N)cc2Cl)c1=O
IC50 [1]: 6.3 nM

SMILES: CC[C@H](C1CC1)n1cc(Cl)nc(Nc2ccc(C)cc2C)c1=O
IC50 [1]: 6.6 nM

Further molecules by falling IC50 [1], results first:

IC50 [1]: 35 nM
SMILES: Cc1cc(C)c(Nc2nc(Cl)cn([C@@H](CO)C3CC3)c2=O)c(C)c1

IC50 [1]: 16 nM
SMILES: COCC(COC)n1cc(Cl)nc(Nc2c(C)cc(C)cc2C)c1=O

IC50 [1]: 2.4 nM
SMILES: C[C@H](C1CC1)n1cc(Cl)nc(Nc2c(Cl)cc(C#N)cc2Cl)c1=O

IC50 [1]: 1.7 nM
SMILES: Cc1cc(C)c(Nc2nc(Cl)cn([C@H](C)C3CC3)c2=O)c(C)c1

IC50 [1]: 0.62 nM
SMILES: CCCC(CCC)n1cc(Cl)nc(Nc2cc(C)c(OC)cc2C)c1=O
